These results are taken from ChEMBL document CHEMBL5338743, “Identification of a Selective SCoR2 Inhibitor That Protects Against Acute Kidney Injury” (J Med Chem, 2023).

Series [1] relates to Mus musculus. Description: In vivo inhibition of SCoR2 in C57BL/6J mouse assessed as reduction in SNO-CoA metabolic activity in heart at 120 mg/kg body weight, ip administered as single dose into abdomen measured after 18 hrs. The class given is functional, organism-based. The method, boiled down: (§1)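 Single i.p. injection into the mouse abdomen, DMSO vehicle; organs collected 18 h later. Tissues homogenized in 50 mM phosphate pH 7.0, 150 mM NaCl, EDTA/DTPA, then clarified; lysate started reactions with 200 μM SNO-CoA and 100 μM NADPH, 2 min, NADPH loss monitored, in triplicate. Compared with vehicle and SCoR2−/− kidneys.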

For series [2], the system named is Mus musculus. Put plainly: Protection against ischemia/reperfusion induced acute kidney injury in mouse assessed as reduction in sloughed debris in the tubular lumen at 120 mg/kg, ip pretreated for 18 hrs followed by kidney injury surgery and measured after 24 hrs by H and E staining based analysis. The class given is functional, organism-based. The note with it: time 42.0 hrs. The gist of the method: (§2)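 Mice dosed i.p. 120 mg/kg 18 h before I/R surgery, kidneys harvested 24 h later, H&E-stained. Tubular lysis, brush-border loss and luminal debris scored 0–2 over more than five fields per animal; n=5 mice per group, vehicle controls.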

Series [3] deals with Mus musculus. Put plainly: In vivo inhibition of SCoR2 in C57BL/6J mouse assessed as reduction in SNO-CoA metabolic activity in liver at 120 mg/kg body weight, ip administered as single dose into abdomen measured after 18 hrs. The class given is functional, organism-based. The gist of the method:
as §1

The nature of series [4]: Renal toxicity in mouse assessed as effect on anatomy of medulla at 120 mg/kg, ip treated for 18 hrs under basal conditions by H and E staining based analysis. The class given is organism-based. The note with it: in vivo. The gist of the method: (§3)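 Sham-operated mice given 120 mg/kg i.p. or vehicle; kidney cortex and medulla examined by H&E staining.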
For series [5], the target named is T1, Aldo-keto reductase family 1 member A1 (Homo sapiens) (UniProt P14550).
T1 sequence (whole entry): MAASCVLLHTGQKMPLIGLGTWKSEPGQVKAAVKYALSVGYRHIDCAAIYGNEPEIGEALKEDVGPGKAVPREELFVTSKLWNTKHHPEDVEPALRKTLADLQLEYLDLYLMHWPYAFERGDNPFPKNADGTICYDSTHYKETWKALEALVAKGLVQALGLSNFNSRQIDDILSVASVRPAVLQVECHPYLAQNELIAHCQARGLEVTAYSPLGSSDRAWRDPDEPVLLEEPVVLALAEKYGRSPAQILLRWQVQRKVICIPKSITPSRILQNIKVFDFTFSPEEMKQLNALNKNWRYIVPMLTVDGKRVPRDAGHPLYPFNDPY
Description: Binding affinity to C-terminal 6His-tagged human recombinant SCoR2 AKR1A1 expressed in Escherichia coli BL21-CodonPlus competent cells assessed as melting temperature at +/- 250 uM incubated for 45 mins by SYPRO orange dye based DSF analysis (reference value: 48.3 degreeC). The method, boiled down: (§4)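 5 μM protein with or without 250 μM NADPH or NADP⁺ and 250 μM inhibitor; cofactor preincubated 15 min, then inhibitor 30 min at room temperature. 10X SYPRO Orange added; temperature ramped 25–70°C in 0.3°C steps. DMSO-matched controls (1%); duplicates.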

For series [6], the system named is Mus musculus. Description: Protection against ischemia/reperfusion induced acute kidney injury in mouse assessed as reduction in tubular lysis at 120 mg/kg, ip pretreated for 18 hrs followed by kidney injury surgery and measured after 24 hrs by H and E staining based analysis. The note with it: time 42.0 hrs. The class given is functional, organism-based. The gist of the method: as §2

The subject of series [7] is Mus musculus. Description: Protection against ischemia/reperfusion induced acute kidney injury in mouse assessed as reduction in blood urea nitrogen level at 120 mg/kg, ip pretreated for 18 hrs followed by kidney injury surgery and measured after 24 hrs. The class given is functional, organism-based. The note with it: time 42.0 hrs. The gist of the method: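 Male mice (9–11 weeks, 25–28 g) given i.p. dose 18 h before ischemia–reperfusion AKI surgery under isoflurane; serum taken 24 h after reperfusion. Creatinine and BUN measured by a clinical laboratory; DMSO-treated controls.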

Series [8] has as its system Mus musculus. Put plainly: Protection against ischemia/reperfusion induced acute kidney injury in mouse assessed as reduction in loss of brush borders at 120 mg/kg, ip pretreated for 18 hrs followed by kidney injury surgery and measured after 24 hrs by H and E staining based analysis. The class given is functional, organism-based. The note with it: time 42.0 hrs. The method, boiled down:
as §2

In series [9] the test system is Mus musculus. Put plainly: Protection against ischemia/reperfusion induced acute kidney injury in mouse assessed as reduction in PKM2 activity in kidney at 120 mg/kg, ip pretreated for 18 hrs followed by kidney injury surgery and measured after 24 hrs by colorimetric pyruvate kinase activity assay. The note with it: time 42.0 hrs.
For series [10], the system named is Mus musculus. Description: In vivo inhibition of SCoR2 in C57BL/6J mouse assessed as reduction in SNO-CoA metabolic activity in spleen at 120 mg/kg body weight, ip administered as single dose into abdomen measured after 18 hrs. The class given is functional, organism-based. The method, boiled down: as §1
Series [11] concerns the target T2, Aldo-keto reductase family 1 member A1 (Homo sapiens, UniProt P14550).
T2 sequence (P14550 whole entry): T1 sequence (whole entry)
Description: Inhibition of C-terminal 6His-tagged human recombinant SCoR2 AKR1A1 expressed in Escherichia coli BL21-CodonPlus competent cells using SNO-CoA as substrate incubated for 2 mins in presence of NADPH. The method, boiled down: (§5)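 Purified enzyme at 200 nM (SCoR2 with 100 μM SNO-CoA; AKR1B1 with 100 μM methylglyoxylate) in 50 mM phosphate pH 7.0 with serial inhibitor dilutions; started with 100 μM NADPH, 2 min. Rate from 340 nm decrease, normalized to 20 nM protein activity; IC50 fitted, n=3. Selectivity taken as AKR1B1/SCoR2 IC50 ratio.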

Series [12] deals with Mus musculus. Put plainly: In vivo inhibition of SCoR2 in C57BL/6J mouse assessed as reduction in SNO-CoA metabolic activity in brain at 120 mg/kg body weight, ip administered as single dose into abdomen measured after 18 hrs. The class given is functional, organism-based. The gist of the method:
as §1

Series [13] is described as follows: Drug uptake in mouse serum at 120 mg/kg body weight, ip measured at 24 hrs post injection by HPLC/mass spectrometry analysis. The class given is ADME, organism-based. The note with it: in vivo. The method, boiled down:
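Serum collected 24 h after i.p. injection; compound level measured by HPLC/mass spectrometry.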

The subject of series [14] is Mus musculus. Put plainly: In vivo inhibition of SCoR2 in C57BL/6J mouse assessed as reduction in SNO-CoA metabolic activity in lung at 120 mg/kg body weight, ip administered as single dose into abdomen measured after 18 hrs. The class given is functional, organism-based. The gist of the method:
as §1

The target of series [15] is T1, Aldo-keto reductase family 1 member A1 (Homo sapiens). Put plainly: Binding affinity to C-terminal 6His-tagged human recombinant SCoR2 AKR1A1 expressed in Escherichia coli BL21-CodonPlus competent cells assessed as thermal stability by measuring melting temperature at +/- 250 uM preincubated for 15 mins with NADP+ followed by compound addition and measured after 30 mins by SYPRO orange dye based DSF analysis (reference value: 51.4 degreeC). The gist of the method:
as §4
(In DSF a fluorescence change marks the thermal transition of the protein.)

Series [16] is described as follows: In vivo inhibition of SCoR2 in C57BL/6J mouse assessed as reduction in SNO-CoA metabolic activity in kidneys at 120 mg/kg body weight, ip administered as single dose into abdomen measured after 18 hrs relative to control. The class given is functional. The method, boiled down:
as §1

Series [17] is described as follows: Renal toxicity in mouse assessed as effect on anatomy of cortex at 120 mg/kg, ip treated for 18 hrs under basal conditions by H and E staining based analysis. The class given is organism-based. The note with it: in vivo. The gist of the method:
as §3

The target in series [18] is Aldo-keto reductase family 1 member B1 (Homo sapiens, UniProt P15121). Description: Inhibition of C-terminal 6His-tagged human recombinant AKR1B1 expressed in Escherichia coli BL21-CodonPlus competent cells using methyl glyoxylate as substrate incubated for 2 mins in presence of NADPH. The method, boiled down: as §5

Activity calls are given as the source filed them. No cut-off for these calls is given here.

A word on the Tm: it is the temperature at which the thermal transition is half complete. The IC50 is the concentration that gives 50% inhibition. By inhibition in vivo is commonly meant the relative decrease from the control value, in per cent. For `O=C1NC(=O)C2(N1)c1ccccc1-c1ccc(C3CC3)cc12` (stereo not drawn), the inhibition result in the series with Mus musculus [1], in the series with Mus musculus [3], with Mus musculus [10] and with Mus musculus [14] was “Active” in each case. The result in the series on Mus musculus [2], with Mus musculus [6], in the series with Mus musculus [7], in the series with Mus musculus [8] and in the series with Mus musculus [9] was Active. Moreover, the Activity entry in [4] and in [17] was “Non-Toxic” throughout. In addition, the midpoint of thermal melting (Tm) was 46.6 °C in [5] and 54.4 °C in series [15]. Also, the IC50 in series [11] was 93 nM; in series [18], 903 nM. Besides, the inhibition result in the series on Mus musculus [12] was “inactive”. The Drug uptake result in series [13] was “Active”. Further, the inhibition in vivo at 120 mg/kg in series [16] is 80%.
